# Assay results taken from PubChem BioAssay.
# Calls of active or inactive are those of the source.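 The calls were made as follows, unless noted: active = viability loss from added drug above about 55%, and viability with drug at most 40%, in both replicates (limit read from the data, passing the limit was not always enough); inconclusive = both conditions met in only one replicate; inactive = neither replicate meets both conditions.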
# Key:
# [1] = Her2 expression decrease, cell viability multiplex – SKBR3 breast tumor cells, AlphaScreen, ATP viability, primary screen (AID 461;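 active = Her2 level under about 52% in both replicate screens, with viability over 70% of control, limit read from the data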;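 as to Her2 level: lower value means less Her2 protein in the cells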;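 as to viability: percent of carrier control wells set as 100% viability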); details: SKBR3 Her2 protein level, 18-24 h, measured here: SKBR3 viability, ATP luminescence, at 10 µM
# [2] = target: Receptor tyrosine-protein kinase erbB-2 (Homo sapiens) (UniProt P04626); assay: as above; details: 18-24 h, at 10 µM, stronger effect = lower value
# [3] = reduced viability of SK-BR-3 breast cancer cells – cell-based, 24 h, human, pilot screen (AID 572;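 active = viability at or below 10% of carrier control in both of two separate runs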;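 also: compound exposure lasted between 18 and 24 h rather than exactly 24 h; 100% = carrier-treated control wells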); details: SK-BR-3 viability, CellTiter-Glo luminescence, at 10 µM, stronger effect = lower value
# [4] = HUVEC growth inhibition – cell-based, human, primary screen (AID 575;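 active = viability at or below 30% in both replicate assays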;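 also: 100% = median of untreated cell wells with 0.1% DMSO on each plate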); details: HUVEC proliferation, CellTiter-Glo luminescence, 72 h; at 10 µM; stronger effect = lower value
# Procedure, shortened: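 Assay system: primary human umbilical vein endothelial cells / Buffer or medium: endothelial basal medium with 2% FBS plus growth supplements / Compound dosing: one dose, 10 µM final, 0.1% DMSO / Timing: 72 h treatment at 37 °C / Signal: CTG luminescence / Benchmarks: 32 DMSO-only cell-control wells (high), 32 MePR drug-control wells (low) per plate / Plate: collagen-coated 384-well format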
# [5] = H69AR cell proliferation blockers – human, duplicate replicates, primary screen (AID 580;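 active = viability at or under a set limit in both replicates, limit being median viability minus 3 SD, cut at about 48% in these data, passing the limit was not always enough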;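 also: 100% = mean luminescence of untreated wells and 0% = no signal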); details: H69AR lung tumor cells viability, ATP luminescence, 72 h; at 10 µM; stronger effect = lower value
# [6] = MRP1 drug-resistance reversers in H69AR cells – cell-based, doxorubicin co-treatment, pilot screen (AID 601); details: CellTiter-Glo, 72 h, at 10 µM; for differential viability (reversal): stronger effect = higher value
# [7] = yeast transport mutant growth inhibition pilot in 384-well plates, post-Golgi transport modulator project (AID 636; in the data active = inhibition above about 31%); details: absorbance 615 nm, about 18 h, stronger effect = higher value
# [8] = growth suppression of yeast trafficking mutant, preliminary HTS, modulators of trafficking downstream of Golgi apparatus project, 1536-format plate, OD 615 nm (AID 637; in the data active = inhibition above about 30%); details: yeast transport mutant growth, absorbance 615 nm, 18 h; stronger effect = higher value
# [9] = H69AR cells + 2 uM doxorubicin, measured here: viability with 2 uM doxorubicin, stronger effect = lower value
# [10] = H69AR cells, compound alone cytotoxicity
# Receptor tyrosine-protein kinase erbB-2 (Homo sapiens), sequence (P04626 whole entry, looked up): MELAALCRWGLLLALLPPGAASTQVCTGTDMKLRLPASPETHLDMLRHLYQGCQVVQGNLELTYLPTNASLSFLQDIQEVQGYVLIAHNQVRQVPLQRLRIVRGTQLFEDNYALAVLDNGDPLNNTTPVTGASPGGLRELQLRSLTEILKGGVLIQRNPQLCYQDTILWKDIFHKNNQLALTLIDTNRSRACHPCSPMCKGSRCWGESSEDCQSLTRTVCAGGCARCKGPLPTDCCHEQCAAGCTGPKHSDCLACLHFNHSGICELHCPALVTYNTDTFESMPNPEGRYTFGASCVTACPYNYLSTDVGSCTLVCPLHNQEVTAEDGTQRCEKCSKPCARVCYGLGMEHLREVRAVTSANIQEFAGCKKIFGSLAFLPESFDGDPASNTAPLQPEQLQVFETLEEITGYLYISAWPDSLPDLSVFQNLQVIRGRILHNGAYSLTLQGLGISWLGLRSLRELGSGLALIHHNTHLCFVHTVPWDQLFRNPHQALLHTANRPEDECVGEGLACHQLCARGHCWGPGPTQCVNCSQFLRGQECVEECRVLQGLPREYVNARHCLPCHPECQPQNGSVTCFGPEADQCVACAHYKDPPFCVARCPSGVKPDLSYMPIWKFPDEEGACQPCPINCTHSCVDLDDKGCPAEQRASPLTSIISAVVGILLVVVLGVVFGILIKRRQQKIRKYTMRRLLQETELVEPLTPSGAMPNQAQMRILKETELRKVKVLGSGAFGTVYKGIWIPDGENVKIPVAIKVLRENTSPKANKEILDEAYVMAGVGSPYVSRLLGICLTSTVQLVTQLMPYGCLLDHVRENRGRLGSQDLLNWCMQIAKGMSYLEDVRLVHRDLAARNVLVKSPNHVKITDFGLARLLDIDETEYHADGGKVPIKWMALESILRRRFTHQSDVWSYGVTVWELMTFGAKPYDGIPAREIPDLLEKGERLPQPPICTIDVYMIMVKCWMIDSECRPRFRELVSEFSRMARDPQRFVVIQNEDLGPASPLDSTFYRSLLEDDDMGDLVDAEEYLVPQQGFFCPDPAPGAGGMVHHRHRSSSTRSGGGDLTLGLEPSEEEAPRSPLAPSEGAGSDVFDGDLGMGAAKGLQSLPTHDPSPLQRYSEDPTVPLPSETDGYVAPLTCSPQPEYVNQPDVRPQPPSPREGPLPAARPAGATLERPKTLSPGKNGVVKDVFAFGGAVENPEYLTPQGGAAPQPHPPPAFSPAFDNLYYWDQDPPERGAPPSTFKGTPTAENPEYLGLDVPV
Compound,viability [1] [%],Her2 level [2],viability [3],viability [4],viability [5],differential viability (reversal) ([6]; H69AR cells + 2 uM doxorubicin),"viability [6, 9] [%]","viability [6, 10] [%]",inhibition [7],inhibition [8]
CCOC(=O)Cc1csc(NC(=O)CSc2nnc(C(C)C)n2CC)n1,126,86% (inactive),126% (inactive),88% (inactive),89.8% (inactive),1.63% (inactive),88.2,89.8,-6.13% (inactive),1.59% (inactive)
CCCCCC1CC(CC#CCN2CCOCC2)C(=O)O1 (stereo not given),86,102% (inactive),86% (inactive),83.4% (inactive),93.8% (inactive),1.16% (inactive),92.6,93.8,-7.4% (inactive),-7.78% (inactive)
O=C(NCC1COc2ccccc2O1)c1ccc(NC(=O)c2ccco2)cc1 (stereo not given),85.5,83% (inactive),85.5% (inactive),105% (inactive),99.1% (inactive),6.69% (inactive),92.4,99.1,0% (inactive),-2.33% (inactive)
COc1cccc(-c2cc(C(=O)N3CCCc4ccccc43)no2)c1,110,89.5% (inactive),110% (inactive),94.6% (inactive),92.4% (inactive),5.08% (inactive),87.4,92.4,-6.49% (inactive),-0.83% (inactive)
CCCCCn1c2nc3ccccc3nc2c2c(=O)n(CC(C)C)cnc21,116,103% (inactive),116% (inactive),103% (inactive),87.3% (inactive),-3.98% (inactive),91.3,87.3,-0.79% (inactive),3.55% (inactive)
CCCCCCC(=O)c1c(C)[nH]c(C(=O)OCC)c1C,98,86.5% (inactive),98% (inactive),60.2% (inactive),92.7% (inactive),6.9% (inactive),85.8,92.7,-5.73% (inactive),4.03% (inactive)
CCC12CN3CC(CC)(CN(C1)C3c1ccc(OC(C)C)cc1)C2=O (stereo not given),94,92% (inactive),94% (inactive),110% (inactive),105% (inactive),10.7% (inactive),94.6,105,-3.78% (inactive),-0.95% (inactive)
CC(C)[C@H](NC(=O)NCc1ccc(Cl)cc1)C(=O)O,86,77% (inactive),86% (inactive),89.1% (inactive),103% (inactive),11.2% (inactive),91.9,103,-4% (inactive),-4.75% (inactive)
O=C(NCCSCc1ccco1)Nc1cccc(Cl)c1,83.5,95% (inactive),83.5% (inactive),63.6% (inactive),86.3% (inactive),2.05% (inactive),84.2,86.3,-5.33% (inactive),-3.97% (inactive)
O=C1CC(c2ccco2)CC(O)=C1C=NCC1NCCc2ccccc21 (stereo not given),78.5,98.5% (inactive),78.5% (inactive),91.5% (inactive),90.7% (inactive),-3.47% (inactive),94.1,90.7,-0.92% (inactive),7.14% (inactive)
Cc1sc2nc(SCC(=O)NCc3ccco3)n(CCc3ccccc3)c(=O)c2c1C,102,86.5% (inactive),102% (inactive),58.3% (inactive),40% (active),-14.2% (inactive),54.2,40,-6.27% (inactive),0.82% (inactive)
CC(C)(C)OC(=O)N1CC=C2C(C#N)=C(N)C(C#N)(C#N)[C@H](c3cccnc3)[C@H]2C1,88,100% (inactive),88% (inactive),81.1% (inactive),86.3% (inactive),-12.4% (inactive),98.7,86.3,-2.67% (inactive),14% (inactive)
Cc1ccc(S(=O)(=O)CC2CSc3nnc(C)c(=O)n32)cc1 (stereo not given),136,112% (inactive),136% (inactive),125% (inactive),88% (inactive),2.67% (inactive),85.4,88,-5.26% (inactive),1.17% (inactive)
COc1cccc(OCCOCCN(C)CCO)c1,124,124% (inactive),124% (inactive),84.4% (inactive),97.3% (inactive),7.71% (inactive),89.6,97.3,-4.93% (inactive),-1.45% (inactive)
O=S(=O)(c1ccc(OCC(O)CN2CCc3ccccc3C2)cc1)N1CCOCC1 (stereo not given),89,83.5% (inactive),89% (inactive),98.2% (inactive),87.6% (inactive),2.98% (inactive),84.6,87.6,-1.71% (inactive),-2.73% (inactive)
Cc1ccc(C2CC(c3cccc(Br)c3)Nc3nnnn32)cc1 (stereo not given),92.5,79.5% (inactive),92.5% (inactive),56.7% (inactive),91.7% (inactive),6.65% (inactive),85,91.7,-2.11% (inactive),0.16% (inactive)
